Drawing on ChEMBL document CHEMBL1125205, “Phosphorus-containing inhibitors of HMG-CoA reductase. 2. Synthesis and biological activities of a series of substituted pyridines containing a hydroxyphosphinyl moiety” (J Med Chem, 1991), this text covers IC50, ED50 and Selectivity for 51 molecules.

Assay [1] has as its target T1, 3-hydroxy-3-methylglutaryl-coenzyme A reductase (Rattus norvegicus, UniProt P51639).
T1 sequence (P51639 whole entry): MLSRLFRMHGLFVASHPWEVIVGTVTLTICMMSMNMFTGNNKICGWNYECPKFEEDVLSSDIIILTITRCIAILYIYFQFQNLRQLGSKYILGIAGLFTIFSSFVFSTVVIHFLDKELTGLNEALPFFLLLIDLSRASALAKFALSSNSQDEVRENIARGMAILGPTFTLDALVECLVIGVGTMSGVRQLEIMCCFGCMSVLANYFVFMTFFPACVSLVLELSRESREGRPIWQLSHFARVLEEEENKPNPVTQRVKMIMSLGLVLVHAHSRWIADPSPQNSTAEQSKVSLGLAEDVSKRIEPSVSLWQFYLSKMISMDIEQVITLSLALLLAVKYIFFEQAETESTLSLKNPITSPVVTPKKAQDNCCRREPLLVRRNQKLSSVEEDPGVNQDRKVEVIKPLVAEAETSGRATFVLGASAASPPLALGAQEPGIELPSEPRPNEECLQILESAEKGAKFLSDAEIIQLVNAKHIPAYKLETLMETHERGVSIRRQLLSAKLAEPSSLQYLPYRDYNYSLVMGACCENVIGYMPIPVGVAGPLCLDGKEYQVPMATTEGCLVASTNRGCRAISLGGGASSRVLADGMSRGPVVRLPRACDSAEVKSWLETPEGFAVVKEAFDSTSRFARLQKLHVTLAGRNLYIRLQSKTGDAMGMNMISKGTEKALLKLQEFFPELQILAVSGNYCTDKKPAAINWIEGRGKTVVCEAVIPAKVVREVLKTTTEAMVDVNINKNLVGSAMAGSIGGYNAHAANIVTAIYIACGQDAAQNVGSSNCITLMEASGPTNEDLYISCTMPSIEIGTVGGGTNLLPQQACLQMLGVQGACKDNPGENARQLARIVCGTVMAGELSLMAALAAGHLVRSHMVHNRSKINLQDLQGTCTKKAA
Description: In vitro for inhibition of rat HMG-CoA reductase. The settings on record: read-out: I50. In outline:
(§1)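 Enzyme source: hepatic microsomes from cholestyramine-fed Sprague-Dawley rats. Final assay conditions: 0.04 M potassium phosphate pH 7.2, KCl, sucrose, EDTA, 10 mM DTT, 1% DMSO, 50-200 µg microsomal protein. Microsomes were preincubated with 2.7 mM NADPH for 15 min at 37 °C, then with compound for 15 min. 100 µM 14C-[D,L]-HMG-CoA was then added for 20 min at 37 °C. Read-out: 14C-mevalonate, corrected by 3H-mevalonate recovery. I50 taken from composite dose-response regressions, 2-5 experiments.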

Assay [2] is filed under the species Rattus norvegicus. The assay can be described thus: The compound was tested for inhibition of Cholesterol synthesis from [14C]- Acetate in hepatocytes of rats. It is filed as functional. The conditions noted are these: Hepatocyte, read-out: I 50. In outline:
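Rat hepatocytes were freshly isolated by collagenase perfusion, 70-90% viable. Cells were suspended at 5 × 10^6 per 2.0 mL in Tris pH 7.4 incubation medium with cofactors; DMSO was ≤1.0% final. Incubation was with [14C]acetate (2 µCi/mL) for 2.0 h at 37 °C. Lipids were extracted by Bligh-Dyer and the percent of label in the cholesterol peak was compared with controls. I50 from composite curves of two or more studies.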

Assay [3] has as its system Rattus norvegicus. The assay can be described thus: The compound was tested in vivo for inhibition of Cholesterol Biosynthesis from [14C]- acetate in rat after peroral administration. The format is functional. The settings on record: po.
The nature of assay [4]: It is the ratio of I50 fibroblasts to that of I50 hepatocytes. It is filed as functional, Hepatocyte. The method in brief:
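Selectivity is the ratio of I50 in human skin fibroblasts to I50 in freshly isolated rat hepatocytes. Each I50 came from [14C]acetate incorporation into cholesterol, measured as percent inhibition versus controls from composite dose-response data.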

For a further assay, the species on record is Homo sapiens. The assay can be described thus: The compound was tested for inhibition of Cholesterol synthesis from [14C]- Acetate in human skin fibroblasts. It is filed as functional. The settings on record: read-out: I 50. In outline: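 Human skin fibroblasts (passage 7-27) were plated at 5 × 10^5 cells/well and cultured 18 h. Sterol synthesis was induced by 24 h in serum-free MEM with 1.0% fatty acid-free BSA. Cells were preincubated with compound for 30 min (DMSO ≤1.0%), then given sodium [1-14C]acetate at 2.0 µCi/mL for 4 h. Label in the extracted cholesterol peak was compared with controls. I50 from composite curves of ≥2 experiments.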

Assay [5] addresses T1, 3-hydroxy-3-methylglutaryl-coenzyme A reductase. Description: The compound was tested in vitro for inhibition of rat hepatic HMG-CoA reductase. The format is functional. The settings on record: read-out: I50. The method in brief:
as §1

Regarding `CC(C)c1nc(-c2cc(F)c(F)c(F)c2F)cc(-c2ccc(F)cc2)c1C#CP(=O)(O)C[C@H](O)CC(=O)O`, the IC50 in assay [1] stood at 8.9 nM.
For `Cc1cc(F)ccc1-c1cc(-c2ccccc2)nc(C(C)C)c1/C=C/P(=O)(O)C[C@H](O)CC(=O)O`, the IC50 in assay [1] stood at 3.9 nM.
Still for that read-out and setting: next, `CC(C)(C)c1nc(-c2ccccc2)cc(-c2ccc(F)cc2)c1C#CP(=O)(O)C[C@H](O)CC(=O)O`: 68.4 nM.
Turning to `CCc1c(-c2ccccc2)nc(C(C)C)c(C#CP(=O)([O-])C[C@H](O)CC(=O)[O-])c1-c1ccc(F)cc1.[Na+].[Na+]`, the IC50 in the assay listed under Rattus norvegicus [2] was 519 nM; in assay [1], 5.6 nM; in the assay filed under Homo sapiens, 6750 nM. The ED50 – broadly, the dose at which the effect has come halfway, by size or by number of responders – with Rattus norvegicus [3] amounted to 4.5 mg/kg. For the same molecule, in assay [4], the Selectivity is 13.
With `Cc1ccccc1-c1cc(-c2ccc(F)cc2)c(C#CP(=O)(O)C[C@H](O)CC(=O)O)c(C(C)C)n1`, in assay [1], the IC50 turned out to be 32.6 nM.
The same measure, in the same setting: next, `CC(C)c1cc(-c2ccc(F)cc2)c(C#CP(=O)(O)C[C@H](O)CC(=O)O)c(C(C)C)n1`: 80.9 nM.
Still for that read-out and setting: next, `CC(C)c1nc(C2CCCCC2)cc(-c2ccc(F)cc2)c1C#CP(=O)(O)C[C@H](O)CC(=O)O`: 48.4 nM.
Regarding `CC(C)c1nc(C(C)(C)C)cc(-c2ccc(F)cc2)c1COP(=O)(O)C[C@H](O)CC(=O)O`, in assay [5], the IC50 was found to be 1.4 nM.
In the case of `CCc1c(-c2ccccc2)nc(C(C)C)c(COP(=O)(O)C[C@H](O)CC(=O)O)c1-c1ccc(F)cc1`, in assay [5], the IC50 was determined as 2.5 nM.
Regarding `CC(C)c1cc(-c2ccccc2)nc(-c2ccc(F)cc2)c1C#CP(=O)(O)C[C@H](O)CC(=O)O`, the IC50 in assay [1] was determined as 420 nM.
Still for that read-out and setting: next, `CC(C)c1nc2c(c(-c3ccc(F)cc3)c1CCP(=O)(O)C[C@H](O)CC(=O)O)CCCc1ccccc1-2`: 18.6 nM.
Turning to `CC(C)c1nc2c(c(-c3ccc(F)cc3)c1COP(=O)(O)C[C@H](O)CC(=O)O)CCCc1ccccc1-2`, the IC50 in assay [5] is 1.2 nM.
For `CC(C)c1nc(C2CC2)cc(-c2ccc(F)cc2)c1C#CP(=O)(O)C[C@H](O)CC(=O)O`, in assay [1], the IC50 came out at 4.2 nM.
Same read-out and setting: next, `CC(C)c1nc2c(c(-c3ccc(F)cc3)c1C#CP(=O)(O)C[C@H](O)CC(=O)O)CCc1ccccc1-2`: 52.5 nM; `CC(C)c1nc2c(c(-c3ccc(F)cc3)c1C#CP(=O)(O)C[C@H](O)CC(=O)O)CCCc1ccccc1-2`: 14.4 nM; `CC(C)c1nc(-c2cccc3ccccc23)cc(-c2ccc(F)cc2)c1C#CP(=O)(O)C[C@H](O)CC(=O)O`: 28.7 nM.
The same measure, in the same setting: next, `Cc1c(-c2ccccc2)nc(C2CC2)c(C#CP(=O)(O)C[C@H](O)CC(=O)O)c1-c1ccc(F)cc1`: 4.6 nM.
As to `Cc1nc(-c2ccccc2)c(C)c(-c2ccc(F)cc2)c1COP(=O)(O)C[C@H](O)CC(=O)O`, the IC50 in assay [5] stood at 1300 nM.
In the case of `CCc1c(-c2ccccc2)nc(C(C)C)c(CCP(=O)(O)C[C@H](O)CC(=O)O)c1-c1ccc(F)cc1`, the IC50 in assay [1] was 19.1 nM.
Regarding `Cc1c(-c2ccccc2)nc(C2CC2)c(CCP(=O)(O)C[C@H](O)CC(=O)O)c1-c1ccc(F)cc1`, in assay [1], the IC50 was determined as 9.2 nM.
On the same count and under the same terms, to `CC(C)c1nc(-c2ccccc2)cc(-c2ccc(F)cc2)c1CCP(=O)(O)C[C@H](O)CC(=O)O` belongs 181 nM.
For `Cc1nc(-c2ccccc2)c(C)c(-c2ccc(F)cc2)c1C#CP(=O)(O)C[C@H](O)CC(=O)O`, the IC50 in assay [1] was determined as 1300 nM.
Regarding `Cc1c(-c2ccccc2)nc(C2CC2)c(COP(=O)(O)C[C@H](O)CC(=O)O)c1-c1ccc(F)cc1`, in assay [5], the IC50 amounted to 1.3 nM.
Turning to `CC(C)c1nc(-c2ccccc2)c(F)c(-c2ccc(F)cc2)c1C#CP(=O)(O)C[C@H](O)CC(=O)O`, the IC50 in assay [1] was 44.9 nM.
`CC(C)c1nc(-c2ccccc2)cc(-c2ccc(F)cc2)c1COP(=O)(O)C[C@H](O)CC(=O)O`: in assay [5], the IC50 worked out at 12.7 nM.
For the molecule `Cc1cc(-c2ccc(F)cc2)c(C#CP(=O)(O)C[C@H](O)CC(=O)O)c(C(C)C)n1`, in assay [1], the IC50 came out at 231 nM.
The same measure, in the same setting: next, `CC(C)c1nc2c(c(-c3ccc(F)cc3)c1/C=C/P(=O)(O)C[C@H](O)CC(=O)O)CCCc1ccccc1-2`: 1.3 nM; `Cc1c(-c2ccccc2)nc(C2CC2)c(/C=C/P(=O)(O)C[C@H](O)CC(=O)O)c1-c1ccc(F)cc1`: 2.5 nM.
Same read-out and setting: next, `CC(C)c1nc2c(c(-c3ccc(F)cc3)c1C#CP(=O)(O)C[C@H](O)CC(=O)O)Cc1ccccc1-2`: 75.6 nM; `O=C(O)C[C@@H](O)CP(=O)(O)C#Cc1c(-c2ccc(F)cc2)cc(-c2ccccc2)nc1C1CC1`: 90.9 nM; `CC(C)c1nc(-c2cccc3c2OCO3)cc(-c2ccc(F)cc2)c1C#CP(=O)(O)C[C@H](O)CC(=O)O`: 84.6 nM.
As to `CC(C)c1nc(-c2ccccc2Cc2ccccc2)cc(-c2ccc(F)cc2)c1C#CP(=O)(O)C[C@H](O)CC(=O)O`, in assay [1], the IC50 was found to be 62.6 nM.
The same measure, in the same setting: next, `Cc1cc(-c2cc(-c3ccccc3)nc(C(C)C)c2C#CP(=O)(O)C[C@H](O)CC(=O)O)ccc1F`: 22 nM; `CCc1nc(-c2ccccc2)c(C)c(-c2ccc(F)cc2)c1CCP(=O)(O)C[C@H](O)CC(=O)O`: 79.8 nM.
Turning to `CC(C)c1nc(C23CC4CC(CC(C4)C2)C3)cc(-c2ccc(F)cc2)c1C#CP(=O)(O)C[C@H](O)CC(=O)O`, the IC50 in assay [1] was found to be 43.8 nM.
On the same count and under the same terms, next, `CC(C)c1nc(-c2ccccc2)c(C(C)C)c(-c2ccc(F)cc2)c1C#CP(=O)(O)C[C@H](O)CC(=O)O`: 9.8 nM.
Regarding `Cc1cc(F)ccc1-c1cc(-c2ccccc2)nc(C(C)C)c1C#CP(=O)(O)C[C@H](O)CC(=O)O`, the IC50 in assay [1] turned out to be 156 nM.
Take `CCc1nc(-c2ccccc2)c(C)c(-c2ccc(F)cc2)c1COP(=O)(O)C[C@H](O)CC(=O)O`: the IC50 in assay [5] is 19.4 nM.
In the case of `Cc1nc(-c2ccccc2)c(C)c(-c2ccc(F)cc2)c1CCP(=O)(O)C[C@H](O)CC(=O)O`, in assay [1], the IC50 came to 235 nM.
Same read-out and setting: next, `CC(C)c1nc(-c2ccccc2)c(-c2ccccc2)c(-c2ccc(F)cc2)c1C#CP(=O)(O)C[C@H](O)CC(=O)O`: 15.6 nM.
On the same count and under the same terms, next, `CC(C)c1nc(C(C)(C)C)cc(-c2ccc(F)cc2)c1/C=C/P(=O)(O)C[C@H](O)CC(=O)O`: 3.2 nM; `CC(C)c1nc(-c2cccs2)cc(-c2ccc(F)cc2)c1C#CP(=O)(O)C[C@H](O)CC(=O)O`: 14.6 nM.
On the same count and under the same terms, to `Cc1cc(F)ccc1-c1cc(-c2ccccc2)nc(C(C)C)c1CCP(=O)(O)C[C@H](O)CC(=O)O` belongs 115 nM; to `Cc1c(-c2ccccc2)nc(C(C)C)c(CCP(=O)(O)C[C@H](O)CC(=O)O)c1-c1ccc(F)cc1`, 9.2 nM.
As to `O=C(O)C[C@@H](O)CP(=O)(O)OCc1c(-c2ccc(F)cc2)cc(-c2ccccc2)nc1C1CC1`, the IC50 in assay [5] was determined as 29 nM.
Regarding `CCc1nc(-c2ccccc2)c(C)c(-c2ccc(F)cc2)c1C#CP(=O)(O)C[C@H](O)CC(=O)O`, the IC50 in assay [1] was found to be 110 nM.
Same read-out and setting: next, `CCc1nc(-c2ccccc2)c(C)c(-c2ccc(F)cc2)c1/C=C/P(=O)(O)C[C@H](O)CC(=O)O`: 4.7 nM.
As to `Cc1c(-c2ccccc2)nc(C(C)C)c(COP(=O)(O)C[C@H](O)CC(=O)O)c1-c1ccc(F)cc1`, the IC50 in assay [5] is 5.1 nM.
As to `CC(C)c1nc(C(C)(C)C)cc(-c2ccc(F)cc2)c1CCP(=O)(O)C[C@H](O)CC(=O)O`, in assay [1], the IC50 is 17.2 nM.
Still for that read-out and setting: next, `CC(C)c1cc(-c2ccccc2)nc(-c2ccc(F)cc2)c1/C=C/P(=O)(O)C[C@H](O)CC(=O)O`: 45.3 nM; `CC(C)c1nc(C(c2ccccc2)c2ccccc2)cc(-c2ccc(F)cc2)c1C#CP(=O)(O)C[C@H](O)CC(=O)O`: 14.9 nM.
